Assay results: ChEMBL document CHEMBL1135118, “Aromatic farnesyl diphosphate analogues: vinyl triflate-mediated synthesis and preliminary enzymatic evaluation” (Bioorg Med Chem Lett, 2002)
One block for each compound: values may come before it.

Tests used:
Type in all cases: protein-complex assay
[1] = molecular target: T1, Protein farnesyltransferase (Homo sapiens, UniProt P49354+P49356); test: Inhibitory activity against mammalian protein-Farnesyltransferase at 10 uM
[2] = system: C/C(=C\COP(=O)(O)OP(=O)(O)O)CCc1ccc(-c2ccccc2)cc1; test: Binding affinity for Farnesyltransferase
How it was run: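 Continuous fluorimetric farnesylation assay with purified recombinant mammalian FTase and dansyl-GCVLS peptide as cosubstrate. FPP analogue or E,E-FPP supplied as a varied substrate in 52 mM Tris–HCl pH 7.0 with 5.8 mM DTT, MgCl₂, ZnCl₂ and 0.4% n-dodecyl-β-D-maltoside. Reaction started with enzyme; fluorescence (ex 350/em 486 nm) recorded for 300 s at 30 °C. Initial fluorescence rates were converted to velocities for Km.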

[3] = molecular target: T1, Protein farnesyltransferase; test: Inhibitory activity against mammalian protein-Farnesyltransferase
How it was run: (§1)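 Inhibition read in the continuous fluorescence assay with recombinant mammalian FTase and dansyl-GCVLS peptide at 30 °C for 300 s (ex 350/em 486 nm). Tris–HCl pH 7.0 buffer held DTT, MgCl₂, ZnCl₂ and 0.4% dodecyl maltoside. E,E-FPP was fixed while analogue amounts varied; farnesylation rate was measured for each.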

[4] = molecular target: T1, Protein farnesyltransferase; test: Inhibitory activity against mammalian protein-farnesyltransferase; how it was run: as §1

IC50 [1]: > 10 µM
Compound: C/C(=C\COP(=O)(O)OP(=O)(O)O)CCc1ccccc1-c1ccccc1

Compound: Protein farnesyltransferase (Homo sapiens) (from UniProt P49354+P49356)
Km [2]: 0.8 µM

IC50 [3]: 5.4 µM
Compound: C/C(=C\COP(=O)(O)OP(=O)(O)O)CCc1ccc2ccccc2c1

IC50 [4]: 2.3 µM
Compound: C/C(=C\COP(=O)(O)OP(=O)(O)O)COCc1ccc(C(=O)c2ccccc2)cc1
